Experimental findings from ChEMBL document CHEMBL2177066, “Opioid activity profiles of oversimplified peptides lacking in the protonable N-terminus” (J Med Chem, 2012) are described below.

The structures appear in SMILES notation. Where a SMILES comes first, the peptide text is derived from it. [ ]: non-standard residue; d: D form. A value given as a limit tells only on which side of the number the result lay.

The target in test [1] is T1, Mu-type opioid receptor (Homo sapiens, UniProt P35372). As to the kind of experiment: biochemical.
T1 sequence (P35372 whole entry): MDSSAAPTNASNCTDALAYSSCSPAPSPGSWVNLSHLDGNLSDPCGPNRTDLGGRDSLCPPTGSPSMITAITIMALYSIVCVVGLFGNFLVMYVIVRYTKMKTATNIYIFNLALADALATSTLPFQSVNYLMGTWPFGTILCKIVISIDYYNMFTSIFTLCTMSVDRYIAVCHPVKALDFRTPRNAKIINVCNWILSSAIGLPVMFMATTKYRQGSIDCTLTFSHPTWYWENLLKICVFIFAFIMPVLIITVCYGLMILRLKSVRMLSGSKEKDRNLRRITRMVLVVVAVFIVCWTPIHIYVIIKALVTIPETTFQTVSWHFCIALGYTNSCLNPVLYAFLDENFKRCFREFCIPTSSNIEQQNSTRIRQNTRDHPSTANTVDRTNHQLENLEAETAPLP
For test [2], the target named is Delta-type opioid receptor (Homo sapiens, UniProt P41143). Kind of test: Displacement of [3H]diprenorphine from human DOR expressed in HEK293 cells after 90 mins by liquid scintillation counting. The class given is cell-based. A general note: Loss of bound radioactivity is the signal in a displacement assay; it reports binding, not function.
Sequence of Delta-type opioid receptor (P41143 whole entry): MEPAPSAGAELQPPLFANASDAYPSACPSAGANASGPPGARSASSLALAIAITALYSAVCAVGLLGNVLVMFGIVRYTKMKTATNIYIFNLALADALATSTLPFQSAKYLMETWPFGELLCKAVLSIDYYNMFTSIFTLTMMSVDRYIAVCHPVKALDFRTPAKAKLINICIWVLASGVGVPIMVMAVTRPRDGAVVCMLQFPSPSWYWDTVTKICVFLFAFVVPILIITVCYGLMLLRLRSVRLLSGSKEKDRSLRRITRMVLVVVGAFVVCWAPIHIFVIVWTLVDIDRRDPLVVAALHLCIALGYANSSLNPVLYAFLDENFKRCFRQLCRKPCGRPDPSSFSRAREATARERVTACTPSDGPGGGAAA
Test [3] concerns the target Kappa-type opioid receptor (Homo sapiens, UniProt P41145). As to the kind of experiment: Displacement of [3H]U69,593 from human KOR expressed in HEK293 cells after 90 mins by liquid scintillation counting. Type of test: cell-based. In outline:
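Membranes from HEK-293 cells expressing human KOR incubated 90 min at 25 °C in 100 mM Tris-HCl with 0.3% BSA, with [3H]U69,593 at 2 nM. Nonspecific binding defined with 10 μM U50,488. Filtered on polyethylenimine-presoaked GF/C filters, washed with ice-cold 50 mM Tris-HCl pH 7.4, then scintillation counted. Run in triplicate, ≥3 experiments. Ki from IC50 by Cheng–Prusoff.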

The target in test [4] is T1, Mu-type opioid receptor. Type of test: functional, cell-based, HEK293.
In test [5] the target is T1, Mu-type opioid receptor. As to the kind of experiment: Partial agonist activity at human MOR expressed in HEK293 cells assessed as inhibition of forskolin-induced cAMP accumulation after 15 mins by cAMP EIA. Type of test: functional, cell-based. The gist of the method: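 Whole HEK-293 cells stably expressing MOR, grown in MEM/10% FBS and plated at 85–95% confluence. Cells washed, placed in serum-free medium with 0.5 mM IBMX, and given 10 μM forskolin ± compound (0.01 nM–100 μM) for 15 min at 37 °C. Lysed in 0.1 N HCl; cAMP in supernatant measured by EIA. Triplicates averaged for IC50 and Emax (% vehicle), 5–6 independent experiments.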

By Ki is commonly meant the equilibrium dissociation constant of an inhibitor or competing ligand from its target. Low values mean higher affinity, high ones lower affinity. A word on the IC50: it is the point on the concentration scale where inhibition reaches its midpoint.

Sequence of Kappa-type opioid receptor (P41145 whole entry): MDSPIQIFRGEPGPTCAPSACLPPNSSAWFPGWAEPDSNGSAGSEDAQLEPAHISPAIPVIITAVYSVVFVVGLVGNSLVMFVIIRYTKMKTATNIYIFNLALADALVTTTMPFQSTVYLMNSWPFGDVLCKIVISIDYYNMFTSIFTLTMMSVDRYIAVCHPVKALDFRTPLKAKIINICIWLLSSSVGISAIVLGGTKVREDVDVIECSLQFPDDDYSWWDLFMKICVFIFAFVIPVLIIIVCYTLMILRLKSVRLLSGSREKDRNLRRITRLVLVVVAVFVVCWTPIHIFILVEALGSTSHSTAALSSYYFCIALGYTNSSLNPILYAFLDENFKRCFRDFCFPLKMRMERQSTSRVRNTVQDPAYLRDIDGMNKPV

As to `CC(=O)N[C@H](Cc1cnc[nH]1)C(=O)N[C@@H](Cc1ccccc1)C(N)=O`, the inhibition constant (Ki) (at Mu-type opioid receptor [1]; in test [2]; in test [3]) was over 100 µM each time.
Turning to `CC(=O)N[C@H](Cc1cnc[nH]1)C(=O)N[C@@H](Cc1ccccc1)C(=O)NCC(N)=O`, the inhibition constant (Ki) (at Mu-type opioid receptor [1]; in test [2]; in test [3]) was over 100 µM in each case.
Regarding `CC(=O)N[C@H](CCCCN)C(=O)N[C@@H](Cc1ccccc1)C(N)=O`, the inhibition constant (Ki) (at Mu-type opioid receptor [1]; in test [2]; in test [3]) was over 100 µM in each case.
For the compound `CC(=O)N[C@H](CCCCN)C(=O)N[C@@H](Cc1ccccc1)C(=O)NCC(N)=O`, the Ki (at Mu-type opioid receptor [1]; in test [2]; in test [3]) was over 100 µM throughout.
As for `CC(=O)N[C@H](CCCNC(=N)N)C(=O)N[C@@H](Cc1ccccc1)C(N)=O`, the inhibitory constant (Ki) (on Mu-type opioid receptor [1]; in test [2]; in test [3]) was over 100 µM throughout.
As for `CC(=O)N[C@H](CCCNC(=N)N)C(=O)N[C@@H](Cc1ccccc1)C(=O)NCC(N)=O`, the Ki (on Mu-type opioid receptor [1]; in test [2]; in test [3]) was over 100 µM each time.
Turning to `NC(=O)[C@H]1CC(=O)NCCC(=O)N[C@H](Cc2c[nH]c3ccccc23)C(=O)N[C@@H](Cc2ccccc2)C(=O)N1`, the results for the Ki (on Mu-type opioid receptor [1]; in test [2]; in test [3]) were 0.0059 µM, over 100 µM and over 100 µM, respectively. On Mu-type opioid receptor [4], this compound came in with a 50% inhibitory concentration (IC50) of 0.037 µM.
Take `CC(=O)N[C@@H](Cc1c[nH]c2ccccc12)C(=O)N[C@@H](Cc1ccccc1)C(=O)NCC(N)=O` (Ac-Trp-Phe-Gly-NH2): the inhibition constant (Ki) on Mu-type opioid receptor [1] was 74 µM; in test [2], 0.0121 µM; in test [3] it was 33 µM.
With `CC(=O)N[C@H](Cc1c[nH]c2ccccc12)C(=O)N[C@@H](Cc1ccccc1)C(=O)NCC(N)=O` (Ac-[dW]-Phe-Gly-NH2), the results for the Ki (at Mu-type opioid receptor [1]; in test [2]; in test [3]) were 0.0056 µM, over 100 µM and over 100 µM, respectively. Moreover, on Mu-type opioid receptor [5], the IC50 was 0.2 µM.
Turning to `CC(=O)N[C@H](Cc1c[nH]c2ccccc12)C(=O)N[C@@H](Cc1ccccc1)C(N)=O` (Ac-[dW]-Phe-NH2), the values for the inhibition constant Ki (on Mu-type opioid receptor [1]; in test [2]; in test [3]) were 0.0155 µM, 0.024 µM and over 100 µM, respectively. This compound yielded an IC50 at Mu-type opioid receptor [4] of over 100 µM.
